{
  "source": "ChEMBL document CHEMBL4616673",
  "about": "(J Med Chem, 2020)",
  "key": {"[1]": {"test": "Acute toxicity in BALB/c mouse assessed as effect on blood LDH level at 800 mg/kg, po measured on day 14", "format": "organism-based", "conditions": "in vivo", "outline": "(§1)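 BALB/c mice, female and male, 6-8 weeks old, given oral doses within 24 h, up to 400 mg/kg (free compound) or 800 mg/kg (nanocrystal formulation). Watched for body weight loss, diarrhea, anorexia, skin ulcer and toxic death. Serum biochemistry panel was run at the end of treatment.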"}, "MCF7": {"tested_on": "MCF7", "test": "Antiproliferative activity against human MCF7 cells assessed as reduction in cell viability measured after 48 hrs by MTT assay", "format": "functional, cell-based", "conditions": "Homo sapiens, MCF7, 48 h"}, "[2]": {"test": "Acute toxicity in po dosed BALB/c mouse assessed as maximum tolerated dose", "format": "organism-based", "conditions": "in vivo", "outline": "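Acute oral dose-escalation in female and male BALB/c mice, 6-8 weeks old, dosed within 24 h. MTD is the highest dose without obvious side effects: body weight loss, diarrhea, anorexia, skin ulcer or toxic death.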"}, "Raji [3]": {"tested_on": "Raji", "test": "Cell cycle arrest in human Raji cells assessed as accumulation at S phase at 0.031 uM measured after 24 hrs by propidium iodide/RNase staining based flow cytometry (reference value: 52%)", "format": "functional"}, "Raji [4]": {"tested_on": "Raji", "test": "Induction of apoptosis in human Raji cells assessed as necrotic cells at 0.125 uM measured after 48 hrs by Annexin V-FITC staining based flow cytometry (reference value: 0.21 %)", "format": "functional"}, "[5]": {"test": "Acute toxicity in BALB/c mouse assessed as effect on blood GLU level at 400 mg/kg, po measured on day 14", "format": "organism-based", "conditions": "in vivo", "outline": "as §1"}, "Raji [6]": {"tested_on": "Raji", "test": "Induction of ROS generation in human Raji cells assessed as increase in ROS level measured after 24 hrs by DHE dye based fluorescence microplate reader assay", "format": "functional, cell-based", "outline": "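Raji cells treated 24 h, harvested, stained with 10 μM DHE in pre-warmed PBS for 15 min in the dark. Fluorescence read on a plate reader at ex 510/em 600 nm. Mean ± SD.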"}, "A549": {"tested_on": "A549", "test": "Antiproliferative activity against human A549 cells assessed as reduction in cell viability measured after 48 hrs by MTT assay", "format": "functional, cell-based", "conditions": "Homo sapiens, A549, 48 h"}, "[7]": {"test": "Stability of the compound in pH 9 buffer assessed as decrease in compound concentration at 0.01 mg/ml measured up to 24 hrs by LC-MS analysis", "format": "physicochemical", "conditions": "read-out: Drug degradation", "outline": "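Compound at 0.01 mg/mL final in buffer containing 10% acetonitrile at pH 1.0, 4.5, 6.6, 7.4 or 9.0. Held at 37 °C, sampled at 0, 2, 4, 6, 8, 10, 12 and 24 h. Remaining compound by LC-MS.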"}, "[8]": {"test": "Acute toxicity in BALB/c mouse assessed as effect on blood BUN level at 400 mg/kg, po measured on day 14", "format": "organism-based", "conditions": "in vivo", "outline": "as §1"}, "[9]": {"test": "Acute toxicity in BALB/c mouse assessed as effect on blood LDLC level at 400 mg/kg, po measured on day 14", "format": "organism-based", "conditions": "in vivo", "outline": "as §1"}, "[10]": {"test": "Acute toxicity in BALB/c mouse assessed as effect on liver at 800 mg/kg, po measured on day 14 by H and E staining based light microscopic analysis", "format": "organism-based", "conditions": "in vivo", "outline": "(§2)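 Female and male BALB/c mice, 6-8 weeks old, dosed orally within 24 h at up to 400 mg/kg (free compound) or 800 mg/kg (nanocrystal). At the end of treatment, heart, liver, spleen, lung and kidney were sectioned, stained with H&E and imaged by light microscopy.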"}, "[11]": {"test": "Half life in Sprague-Dawley rat at 25 mg/kg, po administered via gavage by LC-MS analysis", "format": "ADME, organism-based", "conditions": "in vivo", "outline": "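Male Sprague-Dawley rats, fasted overnight, with jugular vein catheters for serial blood sampling. Single dose given by oral gavage (25 mg/kg) or tail-vein injection (5 mg/kg). Blood drawn at set times and centrifuged at once for plasma. Plasma drug levels measured by LC-MS. Parameters reported as means, n = 6.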"}, "[12]": {"test": "Half life in rat liver microsomes at 1 uM in presence of NADPH by LC-MS analysis", "format": "ADME, Microsome", "outline": "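Compound at 1 μM with 0.5 mg/mL human, rat or mouse liver microsomes and 1 mM NADPH. Stopped with acetonitrile at 0, 5, 15, 30, 45, 60 and 90 min, centrifuged. Supernatant analysed by LC-MS/MS.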"}, "Raji [13]": {"tested_on": "Raji", "test": "Induction of apoptosis in human Raji cells assessed as early apoptotic cells at 0.063 uM measured after 48 hrs by Annexin V-FITC staining based flow cytometry (reference value: 1 %)", "format": "functional"}, "HCT-116": {"tested_on": "HCT-116", "test": "Antiproliferative activity against human HCT116 cells assessed as reduction in cell viability measured after 48 hrs by MTT assay", "format": "functional, cell-based", "conditions": "Homo sapiens, HCT-116, 48 h"}, "[14]": {"test": "Acute toxicity in BALB/c mouse assessed as effect on blood ALP level at 800 mg/kg, po measured on day 14", "format": "organism-based", "conditions": "in vivo", "outline": "as §1"}, "Raji [15]": {"tested_on": "Raji", "test": "Antiproliferative activity against human Raji cells assessed as inhibition of cell proliferation at 0.02 to 0.156 uM measured after 48 hrs in presence of uridine by MTT assay", "format": "functional, cell-based", "outline": "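Raji cells treated with or without 500 μM uridine, viability by MTT. Cells seeded at 2-10 × 10^3 per well, treated 24 h later for 48 h. MTT (5 mg/mL) for 2-4 h, product dissolved overnight in 20% acidified SDS, absorbance at 570 nm. Mean ± SD.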"}, "[16]": {"test": "Tmax in Sprague-Dawley rat at 25 mg/kg, po administered via gavage by LC-MS analysis", "format": "ADME, organism-based", "conditions": "in vivo", "outline": "(§3)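 Male Sprague-Dawley rats, fasted overnight, jugular vein catheter for serial blood sampling. Single dose of 25 mg/kg by oral gavage or 5 mg/kg by tail-vein injection. Blood drawn at set times and spun at once for plasma, plasma drug by LC-MS. Parameters given as mean, n = 6.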"}, "Raji [17]": {"tested_on": "Raji", "test": "Induction of apoptosis in human Raji cells assessed as necrotic cells at 0.063 uM measured after 48 hrs by Annexin V-FITC staining based flow cytometry (reference value: 0.21 %)", "format": "functional"}, "[18]": {"test": "Acute toxicity in BALB/c mouse assessed as effect on blood BILT level at 800 mg/kg, po measured on day 14", "format": "organism-based", "conditions": "in vivo", "outline": "as §1"}, "Raji [19]": {"tested_on": "Raji", "test": "Antitumor activity against human Raji cells xenografted in NOD-SCID nude mouse assessed as tumor growth inhibition at 30 mg/kg/day, po administered 6 days a week for 3 weeks relative to control", "format": "functional", "conditions": "read-out: TGI", "outline": "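Nude mice given 1 × 10^7 Raji cells s.c. in serum-free medium plus basement membrane matrix. Randomized at 100–200 mm3 tumour volume (n = 6 per group). Oral dosing 6 days/week for 3 weeks. Vehicles: 30 mg/kg/d in 5% NMP/95% PEG400, 10 mg/kg/d in 30% PEG300/70% saline. Volume = ab²/2 every 3 days. TGI from treated vs control volume change, initial to final day.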"}, "HeLa": {"tested_on": "HeLa", "test": "Antiproliferative activity against human HeLa cells assessed as reduction in cell viability measured after 48 hrs by MTT assay", "format": "functional, cell-based", "conditions": "Homo sapiens, HeLa, 48 h"}, "[20]": {"test": "Oral bioavailability in Sprague-Dawley rat at 25 mg/kg administered via gavage by LC-MS analysis", "format": "ADME, organism-based", "conditions": "in vivo", "outline": "as §3"}, "[21]": {"test": "Acute toxicity in BALB/c mouse assessed as effect on liver at 400 mg/kg, po measured on day 14 by H and E staining based light microscopic analysis", "format": "organism-based", "conditions": "in vivo", "outline": "as §2"}},
  "note": "Several values for one entry are separate records, joined by “and”; a condition that tells them apart may be missing. Equal entries are not always repeated. Activity calls are given as the source filed them. The calls are words filed in the database; no cut-off is given here.",
  "data": [
    {"smiles": "O=C1c2ccccc2C(=O)c2c1nnn2-c1cc(F)c(-c2ccccc2F)c(F)c1", "values": [
      {"measurement": "Activity", "setting": "[1]", "value": "Non-Toxic"},
      {"measurement": "IC50", "setting": "MCF7", "value": 9610, "unit": "nM"},
      {"measurement": "MTD", "setting": "[2]; BALB/c, read-out: MTD", "value": 400, "unit": "mg/kg"},
      {"measurement": "MTD", "setting": "[2]", "value": 800, "unit": "mg/kg"},
      {"measurement": "Activity", "setting": "Raji [3]", "value": 76.62, "unit": "%"},
      {"measurement": "Activity", "setting": "Raji [4]", "value": 0.39, "unit": "%"},
      {"measurement": "Activity", "setting": "[5]", "value": "Non-Toxic"},
      {"measurement": "Activity", "setting": "Raji [6]", "value": "Dose-dependent effect"},
      {"measurement": "IC50", "setting": "A549", "value": 1650, "unit": "nM"},
      {"measurement": "degraded at 24 h, 0.01 mg/ml", "setting": "[7]", "value": 15, "unit": "%"},
      {"measurement": "Activity", "setting": "[8]", "value": "Non-Toxic"},
      {"measurement": "Activity", "setting": "[9]", "value": "Non-Toxic"},
      {"measurement": "Activity", "setting": "[10]", "value": "Non-Toxic"},
      {"measurement": "half-life", "setting": "[11]; Sprague-Dawley", "value": 8.83, "unit": "h"},
      {"measurement": "t1/2", "setting": "[11]", "value": 12.47, "unit": "h"},
      {"measurement": "t1/2", "setting": "[12]", "value": "0.33 h and 0.9 h"},
      {"measurement": "Activity", "setting": "Raji [13]", "value": 3.08, "unit": "%"},
      {"measurement": "IC50", "setting": "HCT-116", "value": 290, "unit": "nM"},
      {"measurement": "Activity", "setting": "[14]", "value": "Non-Toxic"},
      {"measurement": "inhibition", "setting": "Raji [15]", "value": "inactive"},
      {"measurement": "Tmax", "setting": "[16]", "value": "10 h and 27 h"},
      {"measurement": "Activity", "setting": "Raji [17]", "value": 0.34, "unit": "%"},
      {"measurement": "Activity", "setting": "[18]", "value": "Non-Toxic"},
      {"measurement": "inhibition in vivo at 30 mg/kg/day", "setting": "Raji [19]", "value": 42, "unit": "%"},
      {"measurement": "IC50", "setting": "HeLa", "value": "> 10000", "unit": "nM"},
      {"measurement": "F", "setting": "[20]", "value": "9.66% and 25.16%"},
      {"measurement": "Activity", "setting": "[21]", "value": "Non-Toxic"}
    ]}
  ]
}
